Calls of active or inactive are those of the source. No cut-off for these calls is given here.
How the values were obtained:
[1] = test system: Mammalian orthoreovirus 1; experiment: Antiviral activity against Reovirus-1 infected in african green monkey Vero assessed as inhibition of virus-induced cytopathicity after 3 days; format: functional, organism-based
In short: (§1)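 Confluent cell monolayers infected with 100 CCID50 of virus in the presence of test compound at 100, 20,... μM. Cytopathicity was scored once it was complete in untreated infected controls.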

[2] = test system: Influenza A virus; experiment: Antiviral activity against Influenza A virus H1N1 infected in MDCK assessed as inhibition of virus-induced cytopathicity after 3 days; format: functional, organism-based
[3] = test system: Human alphaherpesvirus 3; experiment: Antiviral activity against VZV OKA expressing thymidine kinase infected in HEL cells assessed as inhibition of virus-induced cytopathogenicity after 3 days; format: functional, cell-based; conditions: Human alphaherpesvirus 3, strain Oka vaccine, 72 h
[4] = test system: Sindbis virus; experiment: Antiviral activity against Sindbis virus infected in african green monkey Vero assessed as inhibition of virus-induced cytopathicity after 3 days; format: functional, organism-based; in short: as §1
[5] = test system: Human alphaherpesvirus 1; experiment: Antiviral activity against acyclovir-resistant thymidine kinase deficient HSV1 KOS infected in HEL assessed as inhibition of virus-induced cytopathicity after 3 days; format: functional, organism-based; conditions: Human alphaherpesvirus 1, KOS, 72 h
[6] = test system: Vaccinia virus; experiment: Antiviral activity against Vaccinia virus infected in HEL assessed as inhibition of virus-induced cytopathicity after 3 days; format: functional, organism-based; conditions: Orthopoxvirus vaccinia, 72 h
[7] = test system: Vesicular stomatitis virus; experiment: Antiviral activity against Vesicular stomatitis virus infected in MDCK assessed as inhibition of virus-induced cytopathicity after 3 days; format: functional, organism-based
[8] = Cytotoxicity against HEL assessed as minimum compound concentration causes microscopically detectable alteration of cell morphology after 3 days; format: cell-based; conditions: human, HEL cells
[9] = test system: Human alphaherpesvirus 3; experiment: Antiviral activity against thymidine kinase-deficient VZV 07/1 infected in human HEL cells assessed as reduction of virus-induced cytopathogenicity after 3 days; format: functional, organism-based; conditions: Human alphaherpesvirus 3, 07/1, HEL, 72 h
[10] = test system: Punta Toro virus; experiment: Antiviral activity against Punta Toro virus infected in african green monkey Vero assessed as inhibition of virus-induced cytopathicity after 3 days; format: functional, organism-based; in short: as §1
[11] = test system: Coxsackievirus B4; experiment: Antiviral activity against Coxsackievirus B4 infected in human HeLa assessed as inhibition of virus-induced cytopathicity after 3 days; format: functional, organism-based; in short: as §1
[12] = test system: Respiratory syncytial virus; experiment: Antiviral activity against Respiratory syncytial virus infected in human HeLa assessed as inhibition of virus-induced cytopathicity after 3 days; format: functional, organism-based; in short: as §1
[13] = test system: Influenza B virus; experiment: Antiviral activity against Influenza B virus infected in MDCK assessed as inhibition of virus-induced cytopathicity after 3 days; format: functional, organism-based
[14] = test system: Vesicular stomatitis virus; experiment: Antiviral activity against Vesicular stomatitis virus infected in human HeLa assessed as inhibition of virus-induced cytopathicity after 3 days; format: functional, organism-based
[15] = test system: Influenza A virus; experiment: Antiviral activity against Influenza A virus H3N2 infected in MDCK assessed as inhibition of virus-induced cytopathicity after 3 days; format: functional, organism-based
[16] = test system: Human respirovirus 3; experiment: Antiviral activity against Parainfluenza-3 virus infected in african green monkey Vero assessed as inhibition of virus-induced cytopathicity after 3 days; format: functional, organism-based; in short: as §1
[17] = test system: Human alphaherpesvirus 1; experiment: Antiviral activity against HSV1 KOS infected in HEL assessed as inhibition of virus-induced cytopathicity after 3 days; format: functional, organism-based; conditions: Human alphaherpesvirus 1, KOS, 72 h
[18] = test system: Human alphaherpesvirus 2; experiment: Antiviral activity against HSV2 G infected in HEL assessed as inhibition of virus-induced cytopathicity after 3 days; format: functional, organism-based; conditions: Human alphaherpesvirus 2, strain G, 72 h; in short: as §1
[19] = Cytotoxicity against HEL after 3 days; format: cell-based; conditions: human, HEL cells
In short: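 HEL cells were seeded at 5×10^3 cells/well and allowed to grow for 24 h, then given medium with varying compound concentrations. After 3 days at 37 °C, cells were counted with a Coulter counter.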

Row | Compound | Activity [1] | Activity [2] | EC50 [3] | Activity [4] | EC50 [5] | EC50 [6] | Activity [7] | MCC at 72 h [8] | EC50 [9] | Activity [10] | Activity [11] | Activity [12] | Activity [13] | Activity [14] | Activity [15] | Activity [16] | EC50 [17] | EC50 [18] | CC50 at 72 h [19]
1 | CC(C)(C)C(=O)OCOP(=O)(C/C=C/Cn1cnc2c(Cl)ncnc21)OCOC(=O)C(C)(C)C | inactive | inactive | > 20 µM | inactive | > 20 µM | > 20 µM | inactive | 100 µM | > 20 µM | inactive | inactive | inactive | inactive | inactive | inactive | inactive | > 20 µM | > 20 µM | 10.5 µM
2 | CC(C)(C)C(=O)OCOP(=O)(C/C=C/Cn1cnc2c(NC3CCCCC3)ncnc21)OCOC(=O)C(C)(C)C | inactive | inactive | 20 µM | inactive | > 100 µM | > 100 µM | inactive | 100 µM | > 20 µM | inactive | inactive | inactive | inactive | inactive | inactive | inactive | > 100 µM | > 100 µM | 11.4 µM
3 | C=CCNc1ncnc2c1ncn2C/C=C/CP(=O)(OCOC(=O)C(C)(C)C)OCOC(=O)C(C)(C)C | inactive | inactive | > 100 µM | inactive | > 100 µM | > 100 µM | inactive | > 100 µM | > 100 µM | inactive | inactive | inactive | inactive | inactive | inactive | inactive | > 100 µM | > 100 µM | > 100 µM
4 | CC(C)(C)C(=O)OCOP(=O)(C/C=C/Cn1cnc2c(N)ncnc21)OCOC(=O)C(C)(C)C | inactive | inactive | 12.6 µM | inactive | 20 µM | > 100 µM | inactive | > 100 µM | 13.5 µM | inactive | inactive | inactive | inactive | inactive | inactive | inactive | > 100 µM | 45 µM | 11.6 µM
5 | CC(C)(C)C(=O)OCOP(=O)(C/C=C/Cn1cnc2c(=O)[nH]cnc21)OCOC(=O)C(C)(C)C | inactive | inactive | > 100 µM | inactive | > 100 µM | > 100 µM | inactive | > 100 µM | > 20 µM | inactive | inactive | inactive | inactive | inactive | inactive | inactive | > 100 µM | > 100 µM | 51.9 µM
6 | CC(C)(C)C(=O)OCOP(=O)(C/C=C/Cn1cnc2c(NC3CC3)ncnc21)OCOC(=O)C(C)(C)C | inactive | inactive | 55.7 µM | inactive | > 100 µM | > 100 µM | inactive | > 100 µM | 47.2 µM | inactive | inactive | inactive | inactive | inactive | inactive | inactive | > 100 µM | > 100 µM | 39.6 µM
7 | O=c1[nH]c(=O)n([C@H]2C[C@H](O)[C@@H](CO)O2)cc1/C=C/Br [BRIVUDINE] | – | – | – | – | – | 5 µM | – | > 100 µM | – | – | – | – | – | – | – | – | 0.08 µM | 50 µM | –
8 | CC(C)(C)C(=O)OCOP(=O)(C/C=C/Cn1cnc2c(Cl)nc(N)nc21)OCOC(=O)C(C)(C)C | inactive | inactive | 4.4 µM | inactive | > 20 µM | > 20 µM | inactive | > 100 µM | 2.2 µM | inactive | inactive | inactive | inactive | inactive | inactive | inactive | > 20 µM | > 20 µM | 5.4 µM
9 | Nc1ccn(C[C@@H](CO)OCP(=O)(O)O)c(=O)n1 [CIDOFOVIR] | – | – | – | – | – | 10 µM | – | – | – | – | – | – | – | – | – | – | 1.2 µM | 1 µM | –
10 | CCCCNc1ncnc2c1ncn2C/C=C/CP(=O)(OCOC(=O)C(C)(C)C)OCOC(=O)C(C)(C)C | inactive | inactive | 100 µM | inactive | > 100 µM | > 100 µM | inactive | > 100 µM | > 100 µM | inactive | inactive | inactive | inactive | inactive | inactive | inactive | > 100 µM | > 100 µM | 37.2 µM
11 | CC(C)(C)C(=O)OCOP(=O)(C/C=C/Cn1cnc2c(NC3CCCCC3)nc(N)nc21)OCOC(=O)C(C)(C)C | inactive | inactive | 6.34 µM | inactive | > 100 µM | > 100 µM | inactive | 100 µM | 20 µM | inactive | inactive | inactive | inactive | inactive | inactive | inactive | > 100 µM | > 100 µM | 9 µM
12 | CC(C)(C)C(=O)OCOP(=O)(C/C=C/Cn1cnc2c(=O)n3cc[nH]c3nc21)OCOC(=O)C(C)(C)C | inactive | inactive | 17.3 µM | inactive | > 100 µM | > 100 µM | inactive | > 100 µM | 40.7 µM | inactive | inactive | inactive | inactive | inactive | inactive | inactive | > 100 µM | > 100 µM | –
13 | CC(C)c1ccc(Nc2ncnc3c2ncn3C/C=C/CP(=O)(OCOC(=O)C(C)(C)C)OCOC(=O)C(C)(C)C)cc1 | inactive | inactive | > 20 µM | inactive | > 100 µM | > 100 µM | inactive | 100 µM | > 20 µM | inactive | inactive | inactive | inactive | inactive | inactive | inactive | > 100 µM | > 100 µM | 32.3 µM
14 | CC(C)(C)C(=O)OCOP(=O)(C/C=C/Cn1cnc2c(NC3CC3)nc(N)nc21)OCOC(=O)C(C)(C)C | inactive | inactive | 0.8 µM | inactive | 16.3 µM | 20 µM | inactive | > 100 µM | 0.8 µM | inactive | inactive | inactive | inactive | inactive | inactive | inactive | 16.3 µM | 7.2 µM | 2.3 µM
15 | Nc1nc2c(ncn2COCCO)c(=O)[nH]1 [ACYCLOVIR] | – | – | – | – | – | > 250 µM | – | > 100 µM | – | – | – | – | – | – | – | – | – | – | 134 µM
